Measurements as given in ChEMBL document CHEMBL1157852, “Modulation of doxorubicin activity in cancer cells by conjugation with fatty acyl and terpenyl hydrazones” (Eur J Med Chem, 2010).
Calls of active or inactive are those of the source. The rule behind the calls is not given here.

Key:
518A2 [1] = experiment: Induction of apoptosis in human 518A2 cells assessed as increase of ratio of Bax to Bcl-2 mRNA expression at 5 uM after 6 to 18 hrs by RT-PCR analysis; type: functional, cell-based
In short: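 518A2 cells exposed to 5 µM compound for 6 h or 18 h. bax and bcl-2 mRNA quantified by real-time PCR, normalised to GAPDH, and expressed as the bax/bcl-2 ratio.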

[2] = Cytotoxicity against human 518A2 cells after 24 hrs by MTT assay; type: functional, cell-based; conditions: 518A2, 24 h
In short: (§1)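 MTT assay. Cells seeded and cultured 24 h, then exposed to compound for 24, 48 or 72 h. MTT added to a final 0.05% (HL-60, 518A2) or 0.1% (KB-V1, MCF-7) for 2 h. Formazan dissolved in 10% SDS/DMSO with 0.6% acetic acid; absorbance read at 570 nm against 630 nm background. Viability taken relative to untreated controls (100%). IC50 from concentration-response curves, mean ± SD of four independent experiments.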

HL-60 [3] = experiment: Induction of apoptosis in human HL60 cells assessed as increase of caspase 3 activity at 5 uM after 12 hrs by luminometric assay; type: functional, cell-based
In short: (§2)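 HL-60 and 518A2 cells treated with 5 µM compound and sampled at intervals from 1 to 24 h. Lysed in 50 mM Tris-HCl pH 7.4, 150 mM NaCl, 1% Triton X-100 with protease inhibitors for 15 min at 4 °C, spun at 800 g. Protein measured by Bradford. Caspase-3/7, -8 and -9 activities read with luminogenic peptide substrates; reported as relative luminescence.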

[4] = Cytotoxicity against human 518A2 cells assessed as increase in ROS production at 5 uM after 24 hrs by NBT reduction assay relative to control; type: functional
In short: (§3)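 NBT assay. HL-60 cells (0.5×10⁶/mL) or trypsinised 518A2 cells (5×10⁴/mL) pre-incubated 24 h at 37 °C, then given compound at a final 5 µM for 24 or 72 h. Medium removed; cells incubated with 0.1% NBT for 1 h (HL-60) or 4 h (518A2). Diformazan dissolved in 2 M KOH/DMSO; A630 read against 405 nm. Given as % of untreated controls; double quadruplicates.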

HL-60 [5] = experiment: Induction of apoptosis in human HL60 cells assessed as appearance of intact mitochondria in cytosol at 5 uM after 6 hrs using JC1 dye relative to control; type: functional
In short: (§4)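 Mitochondrial membrane potential measured with JC-1. Cells exposed to 5 µM compound for 6 or 18 h, pelleted at 400 g, stained with 0.2× JC-1 at 37 °C for 15 min (HL-60) or 35 min (518A2), washed and resuspended in PBS. Red fluorescence (ex 585/em 590 nm) and green (ex 510/em 527 nm) read; red/green ratio relative to untreated controls (100%). Mean ± SD, four independent experiments.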

518A2 [6] = experiment: Induction of apoptosis in human 518A2 cells assessed as appearance of intact mitochondria in cytosol at 5 uM after 6 hrs using JC1 dye relative to control; type: functional; in short: as §4
HL-60 [7] = experiment: Induction of apoptosis in human HL60 cells assessed as increase of Bcl-2 mRNA expression at 5 uM up to 24 hrs by […] analysis; type: functional, cell-based
518A2 [8] = experiment: Induction of apoptosis in human 518A2 cells assessed as increase of caspase 3 activity at 5 uM measured up to 12 hrs by luminometric assay; type: functional, cell-based; in short: as §2
[9] = Cytotoxicity against human vinblastine-resistant KBV1 cells after 72 hrs by MTT assay; type: functional, cell-based; conditions: KB-V1, 72 h; in short: as §1
HL-60 [10] = experiment: Cytotoxicity against human HL60 cells assessed as increase in ROS production at 5 uM after 72 hrs by NBT reduction assay relative to control; type: functional; in short: as §3
[11] = Cytotoxicity against human 518A2 cells after 72 hrs by MTT assay; type: functional, cell-based; conditions: 518A2, 72 h; in short: as §1
[12] = Cytotoxicity against human vinblastine-resistant KBV1 cells after 48 hrs by MTT assay; type: functional, cell-based; conditions: KB-V1, 48 h; in short: as §1
518A2 [13] = experiment: Induction of apoptosis in human 518A2 cells assessed as increase of caspase 8 activity at 5 uM measured up to 12 hrs by luminometric assay; type: functional, cell-based; in short: as §2
HL-60 [14] = experiment: Cytotoxicity against human HL60 cells after 48 hrs by MTT assay; type: functional, cell-based; conditions: HL-60, 48 h; in short: as §1
HL-60 [15] = experiment: Induction of apoptosis in human HL60 cells assessed as increase of caspase 3 activity at 5 uM after 4 hrs by luminometric assay; type: functional, cell-based; in short: as §2
[16] = Cytotoxicity against human vinblastine-resistant KBV1 cells after 72 hrs by MTT assay in presence of 24 mM ABC transporter inhibitor verapamil hydrochloride; type: functional, cell-based; conditions: KB-V1, 72 h, in the assay text read “24 uM” for “24 mM”
In short: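 MTT viability assay on P-gp-overexpressing KB-V1/Vbl cells with 24 µM verapamil hydrochloride added before the compound; 72 h exposure. Formazan read at 570/630 nm relative to untreated controls. IC50 from concentration-response curves, mean ± SD of four independent experiments.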

HL-60 [17] = experiment: Induction of apoptosis in human HL60 cells assessed as increase of Bax mRNA expression at 5 uM up to 24 hrs by […] analysis; type: functional, cell-based
HL-60 [18] = experiment: Induction of apoptosis in human HL60 cells assessed as increase of caspase 8 activity at 5 uM after 4 to 24 hrs by luminometric assay; type: functional, cell-based; in short: as §2
518A2 [19] = experiment: Induction of apoptosis in human 518A2 cells assessed as appearance of intact mitochondria in cytosol at 5 uM after 18 hrs using JC1 dye relative to control; type: functional; in short: as §4
518A2 [20] = experiment: Induction of apoptosis in human 518A2 cells assessed as increase of Bcl-2 mRNA expression at 5 uM up to 24 hrs by […] analysis; type: functional, cell-based
518A2 [21] = experiment: Induction of apoptosis in human 518A2 cells assessed as increase of caspase 9 activity at 5 uM after 8 to 12 hrs by luminometric assay; type: functional, cell-based; in short: as §2
HL-60 [22] = experiment: Cytotoxicity against human HL60 cells assessed as increase in ROS production at 5 uM after 24 hrs by NBT reduction assay relative to control; type: functional; in short: as §3
HL-60 [23] = experiment: Induction of apoptosis in human HL60 cells assessed as appearance of intact mitochondria in cytosol at 5 uM after 18 hrs using JC1 dye relative to control; type: functional; in short: as §4
HL-60 [24] = experiment: Cytotoxicity against human HL60 cells after 72 hrs by MTT assay; type: functional, cell-based; conditions: HL-60, 72 h; in short: as §1
[25] = Cytotoxicity against human vinblastine-resistant KBV1 cells after 24 hrs by MTT assay; type: functional, cell-based; conditions: KB-V1, 24 h; in short: as §1
HL-60 [26] = experiment: Cytotoxicity against human HL60 cells after 24 hrs by MTT assay; type: functional, cell-based; conditions: HL-60, 24 h; in short: as §1
HL-60 [27] = experiment: Induction of apoptosis in human HL60 cells assessed as DNA ladder formation at 5 uM after 24 hrs by agarose gel electrophoresis; type: functional, cell-based
In short: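 HL-60 cells incubated with 5 µM compound for 24 h, then examined for DNA ladder patterns.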

[28] = Cytotoxicity against human 518A2 cells after 48 hrs by MTT assay; type: functional, cell-based; conditions: 518A2, 48 h; in short: as §1
HL-60 [29] = experiment: Induction of apoptosis in human HL60 cells assessed as increase of caspase 9 activity at 5 uM after 12 hrs by luminometric assay; type: functional, cell-based
In short: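 HL-60 leukaemia cells were treated with test compound and sampled at intervals from 1 to 24 h. Protein was measured by Bradford. Caspase-9 (Caspase-Glo 8 for line 1) was read from a luminogenic peptide substrate as relative luminescence.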

[30] = Cytotoxicity against human 518A2 cells assessed as increase in ROS production at 5 uM after 72 hrs by NBT reduction assay relative to control; type: functional; in short: as §3
HL-60 [31] = experiment: Induction of apoptosis in human HL60 cells assessed as increase of caspase 8 activity at 5 uM after 12 hrs by luminometric assay; type: functional, cell-based; in short: as §2
HL-60 [32] = experiment: Induction of apoptosis in human HL60 cells assessed as increase of ratio of Bax to Bcl-2 mRNA expression at 5 uM after 6 to 18 hrs by RT-PCR analysis; type: functional, cell-based
In short: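 Real-time PCR of bax and bcl-2 mRNA in HL-60 cells after 6 h and 18 h exposure to test compound. Each gene was normalised to GAPDH, and the bax/bcl-2 expression ratio was reported.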

MCF7 [33] = experiment: Cytotoxicity against human topotecan-resistant MCF7 cells after 72 hrs by MTT assay; type: functional, cell-based; conditions: MCF7, 72 h; in short: as §1
HL-60 [34] = experiment: Induction of apoptosis in human HL60 cells assessed as increase of caspase 3 activity at 5 uM after 18 hrs by luminometric assay; type: functional, cell-based; in short: as §2
MCF7 [35] = experiment: Cytotoxicity against human topotecan-resistant MCF7 cells after 48 hrs by MTT assay; type: functional, cell-based; conditions: MCF7, 48 h; in short: as §1
HL-60 [36] = experiment: Induction of apoptosis in human HL60 cells assessed as increase of caspase 8 activity at 5 uM after 24 hrs by luminometric assay; type: functional, cell-based; in short: as §2
MCF7 [37] = experiment: Cytotoxicity against human topotecan-resistant MCF7 cells after 24 hrs by MTT assay; type: functional, cell-based; conditions: MCF7, 24 h; in short: as §1
518A2 [38] = experiment: Induction of apoptosis in human 518A2 cells assessed as increase of caspase 8 activity at 5 uM after 6 hrs by luminometric assay; type: functional, cell-based; in short: as §2
518A2 [39] = experiment: Induction of apoptosis in human 518A2 cells assessed as increase of caspase 3 activity at 5 uM after 8 hrs by luminometric assay; type: functional, cell-based; in short: as §2

COc1cccc2c1C(=O)c1c(O)c3c(c(O)c1C2=O)C[C@@](O)(C(=O)CO)C[C@@H]3O[C@H]1C[C@H](N)[C@H](O)[C@H](C)O1.Cl [DOXORUBICIN HYDROCHLORIDE]
Activity (518A2 [1]): Active
IC50 [2]: 340 nM
Activity (HL-60 [3]): Active
Activity [4]: 2.5%
Activity (HL-60 [5]): 83%
Activity (518A2 [6]): 98%
Activity (HL-60 [7]): Active
Activity (518A2 [8]): inactive
IC50 [9]: 18300 nM
Activity (HL-60 [10]): 5.6%
IC50 [11]: 120 nM
IC50 [12]: 35600 nM
Activity (518A2 [13]): inactive
IC50 (HL-60 [14]): 100 nM
Activity (HL-60 [15]): Active
IC50 [16]: 1020 nM
Activity (HL-60 [17]): inactive
Activity (HL-60 [18]): Active
Activity (518A2 [19]): 74%
Activity (518A2 [20]): inactive
Activity (518A2 [21]): Active
Activity (HL-60 [22]): 2.8%
Activity (HL-60 [23]): 28%
IC50 (HL-60 [24]): 80 nM
IC50 [25]: 59900 nM
IC50 (HL-60 [26]): 220 nM
Activity (HL-60 [27]): Active
IC50 [28]: 170 nM
Activity (HL-60 [29]): Active
Activity [30]: 15.4%

COc1cccc2c1C(=O)c1c(O)c3c(c(O)c1C2=O)C[C@@](O)(/C(CO)=N/NC(=O)CC(=O)O[C@@H]1C[C@H](C)CC[C@H]1C(C)C)C[C@@H]3O[C@H]1C[C@H](N)[C@H](O)[C@H](C)O1.Cl [DOXORUBICIN MENTHOXYCARBONYLACETYLHYDRAZONE HYDROCHLORIDE]
Activity (518A2 [1]): Active
IC50 [2]: 710 nM
Activity (HL-60 [31]): Active
Activity (HL-60 [32]): Active
IC50 (MCF7 [33]): 2700 nM
Activity [4]: 3%
Activity (HL-60 [5]): 76%
Activity (518A2 [6]): 93%
IC50 [9]: 10300 nM
Activity (HL-60 [34]): Active
Activity (HL-60 [10]): 11.2%
IC50 [11]: 140 nM
IC50 [12]: 18400 nM
IC50 (HL-60 [14]): 260 nM
IC50 (MCF7 [35]): 3800 nM
Activity (518A2 [19]): 61%
Activity (HL-60 [36]): Active
IC50 (MCF7 [37]): 8400 nM
Activity (HL-60 [22]): 3.8%
Activity (HL-60 [23]): 36%
IC50 (HL-60 [24]): 230 nM
IC50 [25]: 17800 nM
IC50 (HL-60 [26]): 570 nM
Activity (HL-60 [27]): Active
IC50 [28]: 540 nM
Activity (HL-60 [29]): Active
Activity [30]: 16.2%
Activity (518A2 [38]): Active
Activity (518A2 [39]): Active
